Source: ChEMBL document CHEMBL1123465, “Buspirone analogues. 2. Structure-activity relationships of aromatic imide derivatives” (J Med Chem, 1986)
Calls of active or inactive are those of the source. No cut-off for these calls is given here.

Columns and labels:
Rattus norvegicus [1] = experiment: Effective oral dose that produce reversal of trifluoperazine-induced catalepsy in rat; type: functional
Rattus norvegicus [2] = species: Rattus norvegicus; experiment: Maximum effective dose that causes vogel anticonflict effect when given through oral route; IA=Inactive; type: functional, organism-based
Outline: (§1)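 Reverse day-night cycled rats were water deprived 24 h, bottle trained for 15 min, then deprived a further 23.5 h. Compound was given orally before testing, and licks were counted, with brief grid shocks after a set lick number. Activity meant more licking than controls (Student's t test, p < 0.05). Maximum dose examined was 20 mg/kg.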

Rattus norvegicus [3] = experiment: Effective oral dose that conditioned avoidance response in rat; type: functional
Outline: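 On day 10, trained rats (groups of 5-10) were given drug or vehicle by oral gavage and tested at the time of maximal activity. Responses over 30 min (11 trials at 3-min intervals) were pooled across dose levels to calculate the dose suppressing avoidance in 50% of animals (ED50).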

D(2) dopamine receptor = D(2) dopamine receptor (Rattus norvegicus, UniProt P61169); experiment: Binding affinity at Dopamine receptor D2 in rat corpus striatum by displacing [3H]-spiperone.; type: tissue-based
D(2) dopamine receptor, sequence (P61169 whole entry): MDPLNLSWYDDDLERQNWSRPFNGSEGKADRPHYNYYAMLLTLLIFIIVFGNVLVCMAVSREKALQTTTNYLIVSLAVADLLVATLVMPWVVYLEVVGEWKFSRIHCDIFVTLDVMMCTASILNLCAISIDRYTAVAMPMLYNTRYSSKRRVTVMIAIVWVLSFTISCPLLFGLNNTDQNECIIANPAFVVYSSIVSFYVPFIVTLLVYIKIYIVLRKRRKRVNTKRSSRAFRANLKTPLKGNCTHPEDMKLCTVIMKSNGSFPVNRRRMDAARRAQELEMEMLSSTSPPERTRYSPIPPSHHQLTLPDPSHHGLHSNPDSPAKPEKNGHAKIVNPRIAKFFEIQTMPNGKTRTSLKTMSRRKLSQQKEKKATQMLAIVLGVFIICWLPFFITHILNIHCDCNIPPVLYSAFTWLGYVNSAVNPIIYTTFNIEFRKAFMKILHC
Outline: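 Washed membranes from male Sprague-Dawley rat corpora striata were preincubated 10 min at 37 °C in Hepes-KOH pH 7.4 buffer with NaCl, KCl, CaCl2, MgCl2, ascorbic acid and 10 μM pargyline. 20-50 μg protein was incubated with 100 pM [3H]spiperone for 15 min at 37 °C, in duplicate. Nonspecific binding was defined with 10 μM D-(+)-butaclamol. IC50 came from log-probit linear regression over 3-5 concentrations.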

Rattus norvegicus [4] = species: Rattus norvegicus; experiment: Maximum effective dose that causes vogel anticonflict effect when given through oral route; type: functional; conditions: read-out: MED; outline: as §1
Rattus norvegicus [5] = experiment: Induction of serotonin syndrome when given po
Rattus norvegicus [6] = experiment: Inhibition of dorsal raphe neuron firing when given iv; type: functional
Rattus norvegicus [7] = species: Rattus norvegicus; experiment: Inhibition of dorsal raphe neuron firing; type: functional
Rattus norvegicus [8] = species: Rattus norvegicus; experiment: Inhibition of induced serotonin syndrome; IA=Inactive; type: functional, organism-based

| SMILES | ED50 (Rattus norvegicus [1]) [mg/kg] | MED (Rattus norvegicus [2]) | ED50 (Rattus norvegicus [3]) [mg/kg] | IC50 (D(2) dopamine receptor) [nM] | minimal effective dose (Rattus norvegicus [4]) [mg/kg] | ED50 (Rattus norvegicus [5]) [mg/kg] | ED50 (Rattus norvegicus [6]) [mg/kg] | ED50 (Rattus norvegicus [7]) [mg/kg] | ED50 (Rattus norvegicus [8]) |
| --- | --- | --- | --- | --- | --- | --- | --- | --- | --- |
| Cl.O=C1CC2(CCCc3ccccc32)C(=O)N1CCCCN1CCN(c2ncccn2)CC1 (stereo not given) | > 20 | inactive | 50 | > 1000 |  |  |  |  |  |
| O=C1CC(c2ccccc2)(c2ccccc2)C(=O)N1CCCCN1CCN(c2ncccn2)CC1 | > 20 |  | > 100 | > 1000 | 10 |  |  |  |  |
| O=C1CC(c2ccccc2)(c2ccccc2)C(=O)N1CCCCN1CCN(c2nsc3ccccc23)CC1 | > 20 |  | > 100 | 230 |  |  |  |  |  |
| CSc1nc(N2CCN(CCCCN3C(=O)c4ccccc4C3=O)CC2)ncc1F.Cl | > 20 |  | > 100 | > 1000 |  |  |  |  |  |
| Cl.O=C1CC2(CCc3ccccc3C2)C(=O)N1CCCCN1CCN(c2ncccn2)CC1 (stereo not given) | 13 |  | 58 | 540 | 5 |  |  |  |  |
| O=C1c2ccc([N+](=O)[O-])cc2C(=O)N1CCCCN1CCN(c2ncccn2)CC1 | > 20 |  | 75 | > 1000 |  |  |  |  |  |
| O=C1c2c(Cl)c(Cl)c(Cl)c(Cl)c2C(=O)N1CCCCN1CCN(c2ncccn2)CC1 | > 20 |  | > 100 | > 1000 |  |  |  |  |  |
| N#Cc1cccnc1N1CCN(CCCCN2C(=O)CC(c3ccccc3)(c3ccccc3)C2=O)CC1 | > 20 |  | > 100 | > 1000 |  |  |  |  |  |
| CC1(C)CC(=O)N(CCCCN2CCN(c3ncccn3)CC2)C(=O)C1.Cl [GEPIRONE HYDROCHLORIDE] | 6.5 |  | 53 |  | 1 | 17.1 | 0.025 |  |  |
| CC1(c2ccc(F)cc2)CC(=O)N(CCCCN2CCN(c3ncccc3C#N)CC2)C1=O (stereo not given) | 20 | inactive | 100 | 710 |  |  |  |  |  |
| CC1(c2ccc(F)cc2)CC(=O)N(CCCCN2CCN(c3nsc4ccccc34)CC2)C1=O (stereo not given) | > 20 |  | 100 | 120 |  |  |  |  |  |
| Cl.N#Cc1cccnc1N1CCN(CCCCN2C(=O)c3ccc([N+](=O)[O-])cc3C2=O)CC1 | > 20 |  | 78 | > 1000 |  |  |  |  |  |
| CC1(c2ccccc2)CC(=O)N(CCCCN2CCN(c3ncccn3)CC2)C1=O.Cl (stereo not given) |  |  | 60 | > 1000 |  |  |  |  |  |
| CC1(c2ccc(F)cc2)CC(=O)N(CCCCN2CCN(c3ncccn3)CC2)C1=O (stereo not given) | 11 | inactive | 56 | > 1000 |  |  |  |  |  |
| CC1(c2ccc(F)cc2)CC(=O)N(CCN2CCN(c3ncccn3)CC2)C1=O (stereo not given) | > 20 |  | > 100 | > 1000 |  |  |  |  |  |
| CC1(c2ccc(F)cc2)CC(=O)N(CCCN2CCN(c3ncccn3)CC2)C1=O (stereo not given) | > 20 |  | > 100 | > 1000 |  |  |  |  |  |
| Cc1ccc(S(=O)(=O)O)cc1.O=C1CC2(CCCc3ccccc32)C(=O)N1CCCCN1CCN(c2nsc3ccccc23)CC1 (stereo not given) | > 20 |  | > 100 |  |  |  |  |  |  |
| O=C1c2cc(Cl)c(Cl)cc2C(=O)N1CCCCN1CCN(c2ncccn2)CC1 |  |  | > 100 | > 1000 |  |  |  |  |  |
| Cl.N#Cc1cccnc1N1CCN(CCCCN2C(=O)CC3(CCCc4ccccc43)C2=O)CC1 (stereo not given) | > 20 |  | 100 | 310 |  |  |  |  |  |
| Cl.O=C1CC2(CCCC2)CC(=O)N1CCCCN1CCN(c2ncccn2)CC1 [BUSPIRONE HYDROCHLORIDE] | 3.6 |  |  |  | 1 |  |  | 0.01 | inactive |
| O=C1c2ccccc2C(=O)N1CCCCN1CCN(c2ncccn2)CC1 | 20 | inactive | 65 | > 1000 |  |  |  |  |  |
| Cl.O=C1CC2(CCc3ccccc32)C(=O)N1CCCCN1CCN(c2ncccn2)CC1 (stereo not given) | 11.5 | inactive | 54 | 1300 |  |  |  |  |  |
| Cl.O=C1C2CC=CCC2C(=O)N1CCCCN1CCN(c2ncccn2)CC1 (stereo not given) |  |  | > 100 | > 1000 |  |  |  |  |  |
